Source: ChEMBL document CHEMBL1143074, “Symplocamide A, a potent cytotoxin and chymotrypsin inhibitor from the marine Cyanobacterium Symploca sp” (J Nat Prod, 2008)
The source made the active and inactive calls. The calls are words filed in the database; no cut-off is given here.

What was measured:
[1] = Inhibition of trypsin
Procedure, shortened: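 Trypsin (0.0023 mg/mL final, 2.75 BAEE U) was added to 0.45 mM BAEE in 64 mM NaH2PO4 pH 7.6 at 25 °C. Compound was premixed with substrate from a 1:2 EtOH dilution series (final 4.5 × 10-4 to 6.8 × 10^-6 M), against an EtOH blank. N-benzoyl-L-arginine formation was read at 253 nm for 5 min, and the 0.5–2 min interval was analyzed.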

[2] = Inhibition of chymotrypsin at 10 uM
[3] = Inhibition of trypsin at 10 uM
[4] = Inhibition of chymotrypsin
Procedure, shortened: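 Spectrophotometric assay: 0.0025 mg/mL chymotrypsin (0.0086 U) with 0.53 mM BTEE in 38 mM Tris-HCl pH 7.8, 53 mM CaCl2, 0.5 mM HCl and 32% MeOH at 25 °C. Inhibitor (from MeOH dilutions, final 6.25 × 10-5 to 7.5 × 10^-9 M) was equilibrated with substrate before enzyme addition. Absorbance at 256 nm was followed for 5 min, and the 0.5–1.5 min interval was analyzed.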

Plasmodium falciparum = assay: Antiparasitic activity against chloroquine-resistant Plasmodium falciparum W2 in microfluorimetric assay; type: functional, organism-based
Trypanosoma cruzi = assay: Antiparasitic activity against Trypanosoma cruzi C4 clone; type: functional, organism-based
NCI-H460 = assay: Cytotoxicity against human H460 cells; type: functional, cell-based
Leishmania donovani = assay: Antiparasitic activity against Leishmania donovani LD-1S/MHOM/SD/00-strain 1S; type: functional, organism-based
[5] = Cytotoxicity against mouse Neuro2a cells; type: functional, cell-based; details: N2a

Row | Compound | IC50 [1] | Activity [2] | Activity [3] | other results
1 | CC(C)C[C@@H](NC(=O)[C@H](O)COS(=O)(=O)O)C(=O)N[C@@H]1C(=O)N[C@@H](CCCNC(=N)N)C(=O)N[C@H]2CC[C@@H](O)N(C2=O)[C@@H](CC(C)C)C(=O)N(C)[C@@H](Cc2ccc(O)cc2)C(=O)N[C@@H](C(C)C)C(=O)O[C@@H]1C | 9.6 nM |  |  | 
2 | CC(C)[C@H](NC(=O)[C@@H](C)NC(=O)[C@H](CCCc1ccc(O)cc1)NC(=O)[C@H](O)CO)C(=O)N[C@@H]1C(=O)N[C@@H](CCc2ccc(O)cc2)C(=O)N[C@H]2CC[C@@H](O)N(C2=O)[C@@H]([C@@H](C)O)C(=O)N(C)[C@@H](Cc2ccc(O)c(Br)c2)C(=O)N[C@@H](C(C)C)C(=O)O[C@@H]1C |  | inactive | inactive | 
3 | CC[C@H](C)[C@@H]1NC(=O)[C@H](Cc2ccc(O)cc2)N(C)C(=O)[C@H]([C@@H](C)CC)N2C(=O)C(CCC2O)NC(=O)[C@H](CC(C)C)NC(=O)[C@@H]2C(OC1=O)C(C)CN2C(=O)[C@H](CCC(N)=O)NC(C)=O (stereo in doubt; form 2) |  | inactive | inactive | 
4 | CC[C@H](C)[C@@H]1NC(=O)[C@H](Cc2ccccc2)N(C)C(=O)[C@H]([C@@H](C)CC)N2C(=O)[C@H](CC[C@H]2O)NC(=O)[C@H](CCCNC(=N)N)NC(=O)[C@@H](NC(=O)[C@H](O)COS(=O)(=O)O)[C@@H](C)OC1=O [CYANOPEPTOLIN S] | 240 nM |  |  | 
5 | CCCC(=O)N[C@@H](CC(=O)O)C(=O)N[C@@H]1C(=O)N[C@@H](CCCNC(=N)N)C(=O)N[C@H]2CC[C@@H](O)N(C2=O)[C@@H](Cc2ccccc2)C(=O)N(C)[C@@H](Cc2ccc(O)cc2)C(=O)N[C@@H]([C@@H](C)CC)C(=O)O[C@@H]1C [MICROPEPTIN EI992] | 3830 nM | inactive |  | 
6 | CC[C@H](C)[C@@H]1NC(=O)[C@H](Cc2ccc(O)cc2)N(C)C(=O)[C@H](CC(C)C)N2C(=O)[C@H](CC[C@H]2OC)NC(=O)[C@H](CC(C)C)NC(=O)[C@@H]2[C@@H](OC1=O)C(C)CN2C(=O)[C@H](CCC(N)=O)NC(C)=O (stereo partly drawn) [NOSTOPEPTIN F] |  |  | inactive | IC50 [4]: 3800 nM
7 | CC[C@H](C)[C@@H]1NC(=O)[C@H](Cc2ccc(OC)cc2)N(C)C(=O)[C@H](CC(C)C)N2C(=O)[C@H](CC[C@H]2O)NC(=O)[C@H](CC(C)C)NC(=O)[C@@H]2[C@@H](OC1=O)C(C)CN2C(=O)[C@H](CCC(N)=O)NC(C)=O (stereo partly drawn) [NOSTOPEPTIN I] |  |  | inactive | IC50 [4]: 3500 nM
8 | CC[C@@H](C)[C@@H]1NC(=O)[C@H](Cc2ccccc2)N(C)C(=O)[C@H]([C@@H](C)CC)N2C(=O)[C@H](CC[C@H]2O)NC(=O)[C@H](CCCCN)NC(=O)[C@@H](NC(=O)[C@@H](CCc2ccccc2)NC(=O)[C@@H](COS(=O)(=O)O)OC)[C@@H](C)OC1=O [OSCILLAPEPTIN F] | 180 nM | inactive |  | 
9 | CC[C@H](C)[C@@H]1NC(=O)[C@H](Cc2ccc(OC)cc2)N(C)C(=O)[C@H]([C@@H](C)O)N2C(=O)[C@H](CC[C@H]2O)NC(=O)[C@H](CC(C)C)NC(=O)[C@@H](NC(=O)[C@H](CCC(N)=O)NC(=O)[C@@H](NC(=O)[C@@H](O)CO)C(C)C)[C@@H](C)OC1=O [PLANKTOPEPTIN BL1061] |  |  | inactive | IC50 [4]: 2100 nM
10 | CCCC(=O)N[C@@H](CCC(N)=O)C(=O)N[C@@H]1C(=O)N[C@@H](CCCNC(N)=O)C(=O)N[C@H]2CC[C@@H](O)N(C2=O)[C@@H]([C@@H](C)CC)C(=O)N(C)[C@@H](Cc2ccc(OC)c(Br)c2)C(=O)N[C@@H](C(C)C)C(=O)O[C@@H]1C [SYMPLOCAMIDE A] | 80200 nM |  |  | IC50 [4]: 380 nM; IC50 (Plasmodium falciparum): 950 nM; IC50 (Trypanosoma cruzi): > 9500 nM; IC50 (NCI-H460): 40 nM; IC50 (Leishmania donovani): > 9500 nM; IC50 [5]: 29 nM

Further lines, with some results ahead:

Row | IC50 [1] | Activity [2] | Activity [3] | Compound | other results
11 |  | inactive | inactive | CCC(=O)N[C@@H](CCC(N)=O)C(=O)N1CC(C)[C@@H]2OC(=O)[C@H]([C@@H](C)CC)NC(=O)[C@H](Cc3ccc(O)cc3)N(C)C(=O)[C@H]([C@@H](C)CC)N3C(=O)[C@H](CC[C@H]3O)NC(=O)[C@H](CC(C)C)NC(=O)[C@H]21 (stereo partly drawn) | 
12 |  | inactive | inactive | CCCC(=O)N[C@@H](CC(C)C)C(=O)N[C@@H](CCC(=O)O)C(=O)N[C@@H]1C(=O)N[C@@H](Cc2ccc(O)cc2)C(=O)N[C@H]2CC[C@@H](O)N(C2=O)[C@@H](C(C)C)C(=O)N(C)[C@@H](Cc2ccccc2)C(=O)N[C@@H]([C@@H](C)CC)C(=O)O[C@@H]1C | 
13 |  | inactive | inactive | CCCC(=O)N[C@@H](Cc1ccccc1)C(=O)N[C@@H](CCC(=O)O)C(=O)N[C@@H]1C(=O)N[C@@H](CCC(=O)O)C(=O)N[C@H]2CC[C@@H](O)N(C2=O)[C@@H](C(C)C)C(=O)N(C)[C@@H](Cc2ccccc2)C(=O)N[C@@H]([C@@H](C)CC)C(=O)O[C@@H]1C | 
14 |  | inactive | inactive | CC[C@H](C)[C@@H]1NC(=O)[C@H](Cc2ccc(OC)cc2)N(C)C(=O)[C@H]([C@@H](C)O)N2C(=O)[C@H](CC[C@H]2O)NC(=O)[C@H](CC(C)C)NC(=O)[C@@H](NC(=O)[C@H](CCC(N)=O)NC(=O)[C@@H]2CCC(=O)N2)[C@@H](C)OC1=O | 
15 | 2080 nM | inactive |  | CC(C)[C@@H]1NC(=O)[C@H](Cc2ccc(O)cc2)N(C)C(=O)[C@H](Cc2ccccc2)N2C(=O)[C@H](CC[C@H]2O)NC(=O)[C@H](CCCNC(=N)N)NC(=O)[C@@H](NC(=O)[C@@H](O)COS(=O)(=O)O)[C@@H](C)OC1=O [MICROPEPTIN 90] | 
16 | 70 nM | inactive |  | CCCCCCCC(=O)N[C@@H](CCC(=O)O)C(=O)N[C@@H]1C(=O)N[C@@H](CCCCN)C(=O)N[C@H]2CC[C@@H](O)N(C2=O)[C@@H](CC(C)C)C(=O)N(C)[C@@H](Cc2ccc(O)cc2)C(=O)N[C@@H](C(C)C)C(=O)O[C@@H]1C [MICROPEPTIN A] | 
17 | 260 nM | inactive |  | CCCCCC(=O)N[C@@H](CCC(=O)O)C(=O)N[C@@H]1C(=O)N[C@@H](CCCNC(=N)N)C(=O)N[C@H]2CC[C@@H](O)N(C2=O)[C@@H](CC(C)C)C(=O)N(C)[C@@H](Cc2ccc(O)cc2)C(=O)N[C@@H](C(C)C)C(=O)O[C@@H]1C [MICROPEPTIN B] | 
18 | 4360 nM | inactive |  | CC[C@H](C)[C@@H]1NC(=O)[C@H](Cc2ccc(O)cc2)N(C)C(=O)[C@H](Cc2ccccc2)N2C(=O)[C@H](CC[C@H]2O)NC(=O)[C@H](CCCNC(=N)N)NC(=O)[C@@H](NC(=O)[C@H](CC(=O)O)NC(C)=O)[C@@H](C)OC1=O [MICROPEPTIN E1964] | 
19 | 8470 nM | inactive |  | CCCCCC(=O)N[C@@H](CC(=O)O)C(=O)N[C@@H]1C(=O)N[C@@H](CCCCN)C(=O)N[C@H]2CC[C@@H](O)N(C2=O)[C@@H]([C@@H](C)CC)C(=O)N(C)[C@@H](Cc2ccc(O)cc2)C(=O)N[C@@H](C(C)C)C(=O)O[C@@H]1C [MICROPEPTIN SD944] | 
20 | 4000 nM | inactive |  | CCCCCC(=O)N[C@@H](CC(=O)O)C(=O)N[C@@H]1C(=O)N[C@@H](CCCNC(=N)N)C(=O)N[C@H]2CC[C@@H](O)N(C2=O)[C@@H]([C@@H](C)CC)C(=O)N(C)[C@@H](CC(=O)c2ccccc2N)C(=O)N[C@@H](C(C)C)C(=O)O[C@@H]1C [MICROPEPTIN SD999] | 
21 | 200 nM | inactive |  | CCCCCC(=O)N[C@@H](CC(=O)O)C(=O)N[C@@H]1C(=O)N[C@@H](CCCNC(=N)N)C(=O)N[C@H]2CC[C@@H](O)N(C2=O)[C@@H]([C@@H](C)CC)C(=O)N(C)[C@@H](Cc2c[nH]c3ccccc23)C(=O)N[C@@H](C(C)C)C(=O)O[C@@H]1C [MICROPEPTIN SF995] | 
22 | 100 nM | inactive |  | CCCCCC(=O)N[C@@H](CCC(=O)O)C(=O)N[C@@H]1C(=O)N[C@@H](CCCCN)C(=O)N[C@H]2CC[C@@H](O)N(C2=O)[C@@H](Cc2ccccc2)C(=O)N(C)[C@@H](Cc2c[nH]c3ccccc23)C(=O)N[C@@H](C(C)C)C(=O)O[C@@H]1C [MICROPEPTIN T2] | 
23 |  |  | inactive | CC[C@H](C)[C@@H]1NC(=O)[C@H](Cc2ccc(OC)cc2)N(C)C(=O)[C@H](CC(C)C)N2C(=O)[C@H](CC[C@H]2OC)NC(=O)[C@H](CC(C)C)NC(=O)[C@@H]2[C@@H](OC1=O)C(C)CN2C(=O)[C@H](CCC(N)=O)NC(C)=O (stereo partly drawn) [NOSTOPEPTIN J] | IC50 [4]: 3200 nM
24 |  |  | inactive | CC[C@@H](C)[C@@H]1NC(=O)[C@H](Cc2ccc(OC)cc2)N(C)C(=O)[C@H]([C@@H](C)CC)N2C(=O)[C@H](CC[C@H]2O)NC(=O)[C@H](CCc2ccc(O)cc2)NC(=O)[C@@H](NC(=O)[C@H](CCc2ccc(O)cc2)NC(=O)[C@@H](COS(=O)(=O)O)OC)[C@@H](C)OC1=O [OSCILLAPEPTIN A] | IC50 [4]: 1890 nM
25 |  |  | inactive | CC[C@H](C)[C@@H]1NC(=O)[C@H](Cc2ccc(OC)cc2)N(C)C(=O)[C@H]([C@@H](C)O)N2C(=O)[C@H](CC[C@H]2O)NC(=O)[C@H](CC(C)C)NC(=O)[C@@H](NC(=O)[C@H](CCC(N)=O)NC(=O)[C@H](CCc2ccc(O)cc2)NC(=O)[C@@H](O)CO)[C@@H](C)OC1=O [PLANKTOPEPTIN BL1125] | IC50 [4]: 800 nM
